From ChEMBL document CHEMBL3877271, “Antagonizing STAT3 activation with benzo[b]thiophene 1, 1-dioxide based small molecules” (Eur J Med Chem, 2017)
Active and inactive are the calls of the source. No cut-off for these calls is given here.

Key:
[1] = test system: MDA-MB-231; assay: Induction of ROS generation in human MDA-MB-231 cells at 1 uM after 24 hrs by DCFH-DA staining based flow cytometry relative to control; type: functional
Method in brief: (§1)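 3 × 10⁵ cells/well in 6-well plates treated 24 h (0, 1, 3, 5 µM). Medium replaced with serum-free medium holding DCFH-DA at 10 µM final, 20 min at 37 °C. Cells washed twice, trypsinised, resuspended in warm PBS and read by flow cytometry.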

[2] = test system: MDA-MB-231; assay: Induction of apoptosis in human MDA-MB-231 cells assessed as late apoptotic cells at 1 uM after 24 hrs by Annexin-V FITC/propidium iodide staining based flow cytometry (reference value: 1.8%); type: functional
[3] = target: Signal transducer and activator of transcription 3 (Homo sapiens) (UniProt P40763); assay: Inhibition of STAT3 dimer DNA binding activity in human MDA-MB-231 nuclear extract at 1 to 5 uM preincubated for 24 hrs followed by addition of [32P]hSIE by electrophoretic mobility shift assay
Method in brief: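 Cells treated 24 h in fresh growth medium. Nuclear extracts of equal total protein incubated with ³²P-labelled hSIE oligonucleotide probe and resolved by EMSA; Stattic 5 µM as comparator.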

[4] = test system: A549; assay: Potency index, ratio of stattic IC50 to compound IC50 for human A549 cells; type: functional
[5] = test system: HCT-116; assay: Potency index, ratio of stattic IC50 to compound IC50 for human HCT116 cells; type: functional
[6] = test system: MDA-MB-231; assay: Induction of apoptosis in human MDA-MB-231 cells assessed as live cells at 1 uM after 24 hrs by Annexin-V FITC/propidium iodide staining based flow cytometry (reference value: 90.3%); type: functional
[7] = test system: MDA-MB-231; assay: Induction of apoptosis in human MDA-MB-231 cells assessed as early apoptotic cells at 3 uM after 24 hrs by Annexin-V FITC/propidium iodide staining based flow cytometry (reference value: 3.8%); type: functional
[8] = test system: MDA-MB-231; assay: Potency index, ratio of stattic IC50 to compound IC50 for human MDA-MB-231 cells; type: functional
[9] = test system: MDA-MB-231; assay: Induction of apoptosis in human MDA-MB-231 cells assessed as early apoptotic cells at 5 uM after 24 hrs by Annexin-V FITC/propidium iodide staining based flow cytometry (reference value: 3.8%); type: functional
[10] = test system: MDA-MB-231; assay: Induction of apoptosis in human MDA-MB-231 cells assessed as live cells at 3 uM after 24 hrs by Annexin-V FITC/propidium iodide staining based flow cytometry (reference value: 90.3%); type: functional
[11] = test system: MDA-MB-231; assay: Induction of apoptosis in human MDA-MB-231 cells assessed as late apoptotic cells at 7 uM after 24 hrs by Annexin-V FITC/propidium iodide staining based flow cytometry (reference value: 1.8%); type: functional
[12] = test system: MDA-MB-231; assay: Induction of ROS generation in human MDA-MB-231 cells at 3 uM after 24 hrs by DCFH-DA staining based flow cytometry relative to control; type: functional; method in brief: as §1

Signal transducer and activator of transcription 3 (Homo sapiens), sequence (P40763 whole entry): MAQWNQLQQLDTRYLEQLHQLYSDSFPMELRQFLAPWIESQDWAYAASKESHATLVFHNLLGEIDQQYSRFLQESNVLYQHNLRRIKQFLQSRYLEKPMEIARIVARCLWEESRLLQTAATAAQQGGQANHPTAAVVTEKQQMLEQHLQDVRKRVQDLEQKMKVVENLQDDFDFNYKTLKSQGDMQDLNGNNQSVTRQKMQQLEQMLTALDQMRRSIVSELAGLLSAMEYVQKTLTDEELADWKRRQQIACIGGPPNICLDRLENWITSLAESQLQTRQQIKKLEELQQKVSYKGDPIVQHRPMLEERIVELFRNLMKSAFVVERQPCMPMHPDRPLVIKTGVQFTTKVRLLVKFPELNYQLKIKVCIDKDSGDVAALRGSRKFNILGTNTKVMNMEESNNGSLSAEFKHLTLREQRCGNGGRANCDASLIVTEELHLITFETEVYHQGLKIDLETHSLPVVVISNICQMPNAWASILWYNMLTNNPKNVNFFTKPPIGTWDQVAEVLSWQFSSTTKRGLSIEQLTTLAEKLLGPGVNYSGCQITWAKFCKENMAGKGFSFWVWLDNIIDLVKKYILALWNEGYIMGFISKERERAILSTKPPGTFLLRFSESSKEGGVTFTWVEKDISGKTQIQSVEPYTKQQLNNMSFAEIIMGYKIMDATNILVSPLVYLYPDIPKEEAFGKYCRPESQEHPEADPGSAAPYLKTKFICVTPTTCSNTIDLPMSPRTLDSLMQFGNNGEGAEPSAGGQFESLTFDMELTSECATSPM

## O=S1(=O)C=Cc2cccc(Nc3cccc(C(F)(F)F)c3)c21
[1]
  fold change (FC): 1.37
[2]
  Activity: 3.4%
[3]
  inhibition: Active
[4]
  Ratio IC50: 1.5 - 12
[5]
  Ratio IC50: 1.5 - 12
[6]
  Activity: 84.2%
[7]
  Activity: 6.8%
[8]
  Ratio IC50: 1.5 - 12
[9]
  Activity: 10.3%
[10]
  Activity: 83.4%
[11]
  Activity: 8.7%
[12]
  fold change (FC): 1.74
